The source made the active and inactive calls. The calls are words filed in the database; no cut-off is given here.
What was measured:
A549 = experiment: Antitumor activity against human A549 cells assessed as inhibition of cell proliferation after 48 hrs by MTT assay; assay type: functional, cell-based; settings: A549, 48 h
In short: (§1)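 Cells grown to log phase in RPMI 1640 with 10% FBS, seeded at 2×10^4 cells/mL and preincubated 24 h at 37 °C, 5% CO2. Compounds at preset concentrations added (6 wells), celecoxib as positive reference, 48 h exposure. MTT (2.5 mg/mL in PBS) for 4 h, then SDS/isobutanol/HCl extraction overnight at 37 °C. OD read at 570 nm. Triplicate wells per concentration, at least three independent runs.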

[1] = target: Prostaglandin G/H synthase 1 (Homo sapiens, UniProt P23219); experiment: Inhibition of COX-1 (unknown origin) by chemiluminescence assay
[2] = target: T1, Prostaglandin G/H synthase 2 (Mus musculus, UniProt Q05769); experiment: Inhibition of COX-2 in mouse RAW264.7 cells assessed as decrease in LPS-induced PGE2 production; assay type: cell-based
T1 sequence (Q05769 whole entry): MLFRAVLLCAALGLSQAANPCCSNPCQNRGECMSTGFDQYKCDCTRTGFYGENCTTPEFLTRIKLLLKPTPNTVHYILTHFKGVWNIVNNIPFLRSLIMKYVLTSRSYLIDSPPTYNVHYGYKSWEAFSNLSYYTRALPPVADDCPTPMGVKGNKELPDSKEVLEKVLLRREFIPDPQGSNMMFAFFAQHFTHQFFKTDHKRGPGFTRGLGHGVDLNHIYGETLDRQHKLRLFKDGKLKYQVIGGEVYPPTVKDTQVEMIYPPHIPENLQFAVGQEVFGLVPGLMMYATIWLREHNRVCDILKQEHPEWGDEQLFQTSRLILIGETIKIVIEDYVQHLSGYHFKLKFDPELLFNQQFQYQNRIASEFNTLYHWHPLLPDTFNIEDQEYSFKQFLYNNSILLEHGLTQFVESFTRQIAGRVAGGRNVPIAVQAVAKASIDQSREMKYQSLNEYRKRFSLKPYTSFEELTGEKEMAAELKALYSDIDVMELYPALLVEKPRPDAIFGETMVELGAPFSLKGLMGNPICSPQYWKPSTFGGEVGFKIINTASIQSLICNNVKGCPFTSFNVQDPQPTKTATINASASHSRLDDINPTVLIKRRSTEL

MCF7 = experiment: Antitumor activity against human MCF7 cells assessed as inhibition of cell proliferation after 48 hrs by MTT assay; assay type: functional, cell-based; settings: MCF7, 48 h; in short: as §1
B16-F10 = experiment: Antitumor activity against mouse B16F10 cells assessed as inhibition of cell proliferation after 48 hrs by MTT assay; assay type: functional, cell-based; settings: B16-F10, 48 h; in short: as §1
[3] = target: T2, Prostaglandin G/H synthase 2 (Homo sapiens, UniProt P35354); experiment: Inhibition of COX-2 (unknown origin) by chemiluminescence assay
T2 sequence (P35354 whole entry): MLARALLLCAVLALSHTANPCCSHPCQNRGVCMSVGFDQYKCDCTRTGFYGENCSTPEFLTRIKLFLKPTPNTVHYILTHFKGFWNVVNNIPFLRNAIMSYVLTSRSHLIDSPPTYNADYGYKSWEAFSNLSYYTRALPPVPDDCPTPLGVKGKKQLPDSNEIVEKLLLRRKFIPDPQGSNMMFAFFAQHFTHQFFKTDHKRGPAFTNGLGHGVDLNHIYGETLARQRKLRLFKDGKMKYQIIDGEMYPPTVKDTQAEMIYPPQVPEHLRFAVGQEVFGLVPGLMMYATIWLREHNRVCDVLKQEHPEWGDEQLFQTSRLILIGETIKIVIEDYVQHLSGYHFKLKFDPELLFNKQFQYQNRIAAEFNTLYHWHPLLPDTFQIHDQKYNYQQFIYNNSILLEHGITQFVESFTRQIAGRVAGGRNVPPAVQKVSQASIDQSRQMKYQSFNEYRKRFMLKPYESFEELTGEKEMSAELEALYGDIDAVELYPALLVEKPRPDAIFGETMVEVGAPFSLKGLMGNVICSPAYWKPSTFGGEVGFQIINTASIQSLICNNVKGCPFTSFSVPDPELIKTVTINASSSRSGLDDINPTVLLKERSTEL

RAW264.7 = experiment: Inhibition of LPS-induced COX-2 expression in mouse RAW264.7 cells at >0.5 uM treated for 15 mins before LPS challenge measured after 18 hrs by Western blot analysis; assay type: functional, cell-based
In short: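 RAW 264.7 cells (5×10^5) incubated 24 h in 12-well plates. Compound pretreatment at 0.5, 1.0 or 1.5 µM for 15 min, then LPS 1 µg/mL for 18 h. Cells lysed in lysis buffer. COX-2 protein detected by Western immunoblot.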

Chain of Prostaglandin G/H synthase 1 (P23219 whole entry): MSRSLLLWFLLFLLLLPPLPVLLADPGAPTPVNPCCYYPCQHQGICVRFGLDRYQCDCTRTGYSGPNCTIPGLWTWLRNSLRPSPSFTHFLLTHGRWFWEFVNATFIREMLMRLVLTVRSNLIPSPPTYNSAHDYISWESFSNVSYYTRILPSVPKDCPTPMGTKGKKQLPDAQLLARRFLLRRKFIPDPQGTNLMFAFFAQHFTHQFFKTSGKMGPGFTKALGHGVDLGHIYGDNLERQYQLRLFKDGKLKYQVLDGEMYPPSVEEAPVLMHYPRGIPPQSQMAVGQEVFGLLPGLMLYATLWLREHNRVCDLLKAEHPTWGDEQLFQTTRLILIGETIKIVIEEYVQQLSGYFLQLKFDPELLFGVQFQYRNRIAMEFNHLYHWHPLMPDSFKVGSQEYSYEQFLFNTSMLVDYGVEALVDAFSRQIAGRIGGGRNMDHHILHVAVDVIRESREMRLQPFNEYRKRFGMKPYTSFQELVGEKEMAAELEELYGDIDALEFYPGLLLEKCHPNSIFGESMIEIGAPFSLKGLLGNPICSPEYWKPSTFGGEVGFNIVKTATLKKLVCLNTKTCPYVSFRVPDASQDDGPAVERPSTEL

Row | SMILES | IC50 (A549) [µM] | IC50 [1] [µM] | IC50 [2] [µM] | IC50 (MCF7) [µM] | IC50 (B16-F10) [µM] | IC50 [3] [µM] | inhibition (RAW264.7)
1 | CCC1CCCCN1C(=O)/C=C/c1c(/C=C/c2ccc(OC)cc2)cc(OC)cc1OC (stereo unspecified) | 5.6 | > 50 | 6.27 | 5.24 | 7.38 | 10.3 | 
2 | COc1ccc(/C=C/c2cc(OC)cc(OC)c2/C=C/C(=O)O)cc1 | 5.46 | > 50 | 3.01 | 6.1 | 6.78 | 6.89 | 

Further lines, with some results ahead:

Row | IC50 (A549) [µM] | IC50 [1] [µM] | IC50 [2] [µM] | IC50 (MCF7) [µM] | IC50 (B16-F10) [µM] | IC50 [3] [µM] | SMILES | inhibition (RAW264.7)
3 | 1.88 | > 50 | 0.28 | 1.33 | 2.08 | 1.02 | CCCCNC(=O)/C=C/c1c(/C=C/c2ccc(OC)cc2)cc(OC)cc1OC | Active
4 | 7.49 | > 50 | 7.19 | 6.13 | 9.27 | 16.4 | CCCCCN(CCCCC)C(=O)/C=C/c1c(/C=C/c2ccc(OC)cc2)cc(OC)cc1OC | 
5 | 3.95 | > 50 | 2.09 | 3.43 | 4.38 | 4.56 | CCC(C)NC(=O)/C=C/c1c(/C=C/c2ccc(OC)cc2)cc(OC)cc1OC (stereo unspecified) | 
